From PMC2119941 (The Journal of Cell Biology, 1994)
No end group written: not given here.

Assays:
[1] = molecular target: T1, alpha 5 beta 1 integrin (Homo sapiens, UniProt P05556+P08648); format: binding; details: unrelated cyclic control peptide
[2] = molecular target: alpha 5 beta 1 integrin (UniProt G3HZ55+P08648); assay: Cell attachment assay: B2/a27 cells on fibronectin; format: cell-based, human
[3] = molecular target: T1, alpha 5 beta 1 integrin; format: binding; details: control peptide; not shown
[4] = molecular target: T1, alpha 5 beta 1 integrin; format: binding
[5] = molecular target: alpha IIb beta 3 integrin (Homo sapiens, UniProt P05106+P08514); assay: Binding to wells coated with alpha IIb beta 3 integrin
[6] = molecular target: alpha v beta 3 integrin (Homo sapiens, UniProt P05106+P06756); format: binding
Chain of alpha v beta 3 integrin (P06756 891-1048): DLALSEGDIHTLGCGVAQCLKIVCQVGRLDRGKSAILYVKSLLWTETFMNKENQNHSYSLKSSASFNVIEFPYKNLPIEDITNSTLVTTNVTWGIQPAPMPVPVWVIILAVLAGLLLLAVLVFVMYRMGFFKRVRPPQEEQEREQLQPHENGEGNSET
Chain of alpha v beta 3 integrin (P05106 27-788): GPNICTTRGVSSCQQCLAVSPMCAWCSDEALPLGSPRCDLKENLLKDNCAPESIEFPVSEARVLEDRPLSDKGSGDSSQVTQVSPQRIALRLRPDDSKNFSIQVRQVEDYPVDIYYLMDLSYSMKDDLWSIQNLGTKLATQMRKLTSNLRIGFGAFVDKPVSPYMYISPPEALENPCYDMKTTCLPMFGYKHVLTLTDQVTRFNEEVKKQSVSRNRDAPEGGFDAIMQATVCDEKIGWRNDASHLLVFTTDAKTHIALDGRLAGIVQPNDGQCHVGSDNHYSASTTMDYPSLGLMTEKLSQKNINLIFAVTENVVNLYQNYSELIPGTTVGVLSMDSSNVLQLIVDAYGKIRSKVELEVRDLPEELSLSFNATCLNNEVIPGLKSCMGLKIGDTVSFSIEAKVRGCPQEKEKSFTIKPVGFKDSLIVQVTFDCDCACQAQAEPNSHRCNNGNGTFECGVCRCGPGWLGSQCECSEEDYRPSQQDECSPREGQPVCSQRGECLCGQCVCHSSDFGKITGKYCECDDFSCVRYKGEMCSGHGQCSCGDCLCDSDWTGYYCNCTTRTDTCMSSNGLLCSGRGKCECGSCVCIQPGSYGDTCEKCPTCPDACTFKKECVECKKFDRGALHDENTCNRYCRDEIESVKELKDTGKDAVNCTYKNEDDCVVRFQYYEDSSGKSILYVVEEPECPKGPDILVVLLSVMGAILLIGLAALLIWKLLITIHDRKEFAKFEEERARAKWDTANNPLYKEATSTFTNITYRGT
Chain of alpha v beta 3 integrin (P06756 31-889): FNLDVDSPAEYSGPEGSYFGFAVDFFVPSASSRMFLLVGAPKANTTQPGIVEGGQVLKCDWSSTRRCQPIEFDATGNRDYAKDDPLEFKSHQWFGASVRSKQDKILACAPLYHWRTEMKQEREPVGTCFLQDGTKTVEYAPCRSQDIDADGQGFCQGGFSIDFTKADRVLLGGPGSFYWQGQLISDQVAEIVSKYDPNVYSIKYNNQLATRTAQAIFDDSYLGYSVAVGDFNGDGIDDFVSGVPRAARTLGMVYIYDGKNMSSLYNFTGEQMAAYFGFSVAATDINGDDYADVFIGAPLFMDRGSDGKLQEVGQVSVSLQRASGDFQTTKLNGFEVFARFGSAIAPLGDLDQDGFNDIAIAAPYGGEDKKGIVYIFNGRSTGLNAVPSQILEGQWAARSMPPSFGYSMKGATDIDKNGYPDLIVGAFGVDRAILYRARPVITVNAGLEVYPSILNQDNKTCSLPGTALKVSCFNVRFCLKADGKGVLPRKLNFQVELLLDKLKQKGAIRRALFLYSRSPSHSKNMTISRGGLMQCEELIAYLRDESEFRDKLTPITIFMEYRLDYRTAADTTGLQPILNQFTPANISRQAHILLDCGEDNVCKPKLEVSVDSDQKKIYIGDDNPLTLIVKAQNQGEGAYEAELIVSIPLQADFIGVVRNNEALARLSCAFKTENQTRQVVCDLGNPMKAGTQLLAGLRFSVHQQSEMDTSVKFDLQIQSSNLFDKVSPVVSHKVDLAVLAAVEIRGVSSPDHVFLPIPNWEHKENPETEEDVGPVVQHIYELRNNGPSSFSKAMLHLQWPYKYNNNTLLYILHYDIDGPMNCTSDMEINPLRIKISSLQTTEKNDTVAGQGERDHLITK
Summary of the method: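 Human placental αvβ3 (octyl glucoside extract with 1 mM MnCl2 and 1 mM CaCl2) coated in microtiter wells. Phage incubated 1 h at room temperature, then washed five times. Bound phage infected K91kan bacteria for 10 min at 37°C, then grown in Terrific broth with tetracycline and kanamycin (30 min at 37°C, then overnight at room temperature with shaking). Bacterial growth read as A600.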

T1 sequence (P08648 42-894 limits assumed): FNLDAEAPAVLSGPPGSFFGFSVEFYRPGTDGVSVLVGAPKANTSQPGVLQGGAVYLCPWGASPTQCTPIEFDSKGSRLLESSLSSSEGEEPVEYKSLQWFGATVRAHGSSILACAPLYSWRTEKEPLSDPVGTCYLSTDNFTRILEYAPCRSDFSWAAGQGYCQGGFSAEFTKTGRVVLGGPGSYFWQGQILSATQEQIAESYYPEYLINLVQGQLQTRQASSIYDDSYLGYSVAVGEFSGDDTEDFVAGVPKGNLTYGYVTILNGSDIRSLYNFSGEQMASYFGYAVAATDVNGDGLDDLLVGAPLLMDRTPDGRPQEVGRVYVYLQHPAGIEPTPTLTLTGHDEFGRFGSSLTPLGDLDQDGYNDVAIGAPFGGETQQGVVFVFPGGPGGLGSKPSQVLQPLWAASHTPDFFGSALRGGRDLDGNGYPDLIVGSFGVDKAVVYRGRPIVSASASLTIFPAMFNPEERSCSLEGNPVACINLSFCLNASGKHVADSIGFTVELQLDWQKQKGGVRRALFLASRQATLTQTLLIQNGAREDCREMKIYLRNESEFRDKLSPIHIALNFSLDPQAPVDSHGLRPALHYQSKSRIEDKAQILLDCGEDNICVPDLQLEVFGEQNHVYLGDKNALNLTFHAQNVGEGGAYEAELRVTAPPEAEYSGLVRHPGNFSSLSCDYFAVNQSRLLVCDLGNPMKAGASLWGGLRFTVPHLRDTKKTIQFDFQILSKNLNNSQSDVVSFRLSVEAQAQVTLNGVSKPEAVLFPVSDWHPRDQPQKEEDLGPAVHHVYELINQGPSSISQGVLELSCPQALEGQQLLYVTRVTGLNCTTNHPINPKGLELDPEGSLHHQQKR
T1 sequence (P08648 895-1049 limits assumed): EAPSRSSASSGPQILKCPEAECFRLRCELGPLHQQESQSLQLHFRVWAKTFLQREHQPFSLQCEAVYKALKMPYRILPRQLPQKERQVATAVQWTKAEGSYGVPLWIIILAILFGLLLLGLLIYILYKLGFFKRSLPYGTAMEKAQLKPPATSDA
T1 sequence (P05556 21-798): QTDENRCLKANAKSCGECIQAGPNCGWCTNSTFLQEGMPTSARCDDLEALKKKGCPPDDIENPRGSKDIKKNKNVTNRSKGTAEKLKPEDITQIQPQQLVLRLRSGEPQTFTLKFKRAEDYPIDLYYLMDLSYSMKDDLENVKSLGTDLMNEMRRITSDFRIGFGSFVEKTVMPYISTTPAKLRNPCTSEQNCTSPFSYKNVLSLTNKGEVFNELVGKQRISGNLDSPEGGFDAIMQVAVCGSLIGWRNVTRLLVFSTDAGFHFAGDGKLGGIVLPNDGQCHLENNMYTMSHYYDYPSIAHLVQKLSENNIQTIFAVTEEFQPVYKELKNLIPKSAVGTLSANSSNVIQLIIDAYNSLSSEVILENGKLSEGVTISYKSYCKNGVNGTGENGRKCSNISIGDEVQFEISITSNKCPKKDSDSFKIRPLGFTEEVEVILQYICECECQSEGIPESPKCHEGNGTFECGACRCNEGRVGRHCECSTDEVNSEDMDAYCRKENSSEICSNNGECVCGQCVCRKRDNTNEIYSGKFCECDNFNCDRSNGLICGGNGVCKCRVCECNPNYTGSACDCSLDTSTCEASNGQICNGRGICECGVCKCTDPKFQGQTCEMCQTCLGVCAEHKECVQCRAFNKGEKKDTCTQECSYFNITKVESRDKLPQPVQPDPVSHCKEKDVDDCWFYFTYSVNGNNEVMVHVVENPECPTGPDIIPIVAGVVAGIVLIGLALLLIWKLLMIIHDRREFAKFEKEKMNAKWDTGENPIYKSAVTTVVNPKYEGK
Chain of alpha 5 beta 1 integrin (UniProt G3HZ55+P08648) (P08648 42-894 limits assumed): as the sequence (P08648 42-894 limits assumed) above
Chain of alpha 5 beta 1 integrin (UniProt G3HZ55+P08648) (P08648 895-1049 limits assumed): as the sequence (P08648 895-1049 limits assumed) above
Chain of alpha 5 beta 1 integrin (UniProt G3HZ55+P08648) (G3HZ55 21-798): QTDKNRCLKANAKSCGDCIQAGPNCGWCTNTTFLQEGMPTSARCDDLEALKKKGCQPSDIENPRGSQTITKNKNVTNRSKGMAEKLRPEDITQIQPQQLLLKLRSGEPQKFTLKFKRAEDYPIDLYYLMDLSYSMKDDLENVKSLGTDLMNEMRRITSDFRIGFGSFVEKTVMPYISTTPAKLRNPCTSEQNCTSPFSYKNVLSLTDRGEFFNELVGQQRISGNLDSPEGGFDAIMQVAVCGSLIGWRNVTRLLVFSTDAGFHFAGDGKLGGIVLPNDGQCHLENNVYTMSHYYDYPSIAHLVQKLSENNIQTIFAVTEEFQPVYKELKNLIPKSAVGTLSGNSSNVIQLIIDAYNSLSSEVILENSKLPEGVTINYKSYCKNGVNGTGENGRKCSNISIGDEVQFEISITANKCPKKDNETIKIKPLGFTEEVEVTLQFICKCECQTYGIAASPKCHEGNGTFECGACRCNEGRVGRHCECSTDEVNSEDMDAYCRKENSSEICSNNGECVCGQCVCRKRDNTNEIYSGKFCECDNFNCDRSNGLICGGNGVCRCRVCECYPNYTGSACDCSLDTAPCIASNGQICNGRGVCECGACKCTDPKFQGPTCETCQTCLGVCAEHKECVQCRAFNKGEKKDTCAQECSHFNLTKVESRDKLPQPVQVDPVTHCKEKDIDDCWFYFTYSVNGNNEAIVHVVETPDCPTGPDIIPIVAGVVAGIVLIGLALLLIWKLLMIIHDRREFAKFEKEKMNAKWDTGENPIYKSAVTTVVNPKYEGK

Row | Substance | Binding of phage clone to microtiter wells coated with alpha 5 beta 1 [4] | further results
1 | GA*CSPYFLRLC*GA (disulfide) | – | Effect on binding of 125I-labeled fibronectin to alpha 5 beta 1 [1]: no significant effect
2 | GACRRETAWACGA [GACRRETAWACGA not cyclized] | – | Activity of peptide not cyclized by oxidation ([2]; relative to cyclic *CRRETAWAC*): reduced activity
3 | GRGESP [reference compound] | – | Effect on binding of RRETAWA-containing phage to alpha 5 beta 1 [3]: no effect; Effect on alpha 5 beta 1-mediated cell attachment to fibronectin ([2]; control peptide): no effect
4 | RGAPRAW (disulfide (positions not given here)) | bound weakly | –
5 | RRETAWA (disulfide (positions not given here)) [RRETAWA-phage] | avidly | Binding to the alpha IIb beta 3 integrin [5]: did not bind; Binding of phage clone to microtiter wells coated with alpha v beta 3 [6]: only weakly
6 | STSDVGG (disulfide (positions not given here)) | significantly over the background | –
7 | TLVPSRS (disulfide (positions not given here)) | significantly over the background | –
8 | VFSIAHE (disulfide (positions not given here)) | significantly over the background | –
9 | VRLNSLA (disulfide) | significantly over the background | –
